According to ChEMBL document CHEMBL4393700, “Novel resveratrol-based flavonol derivatives: Synthesis and anti-inflammatory activity in vitro and in vivo” (Eur J Med Chem, 2019):
Each block holds one molecule with its values, some of them ahead of it. Activity calls are given as the source filed them. The calls are words filed in the database; no cut-off is given here.

Key:
[1] = test system: RAW264.7; assay: Antiinflammatory activity in mouse RAW264.7 cells assessed as inhibition of LPS-induced NO production at 10 uM pretreated for 1 hr followed by LPS stimulation and measured after 24 hrs by Griess reagent based assay; format: functional, cell-based
Procedure, shortened: (§1)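 RAW264.7 in DMEM/10% FBS with penicillin-streptomycin, 37 °C, 5% CO2; seeded 6×10^4 cells/well, grown 24 h, pretreated 1 h with test agent (10 µM screen; 10, 5, 2.5, 1.25, 0.625 µM for concentration series), then LPS 0.5 µg/mL for 24 h. Supernatant nitrite measured with Griess reagent.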

[2] = test system: RAW264.7; assay: Cytotoxicity against LPS-stimulated mouse RAW264.7 cells at 20 uM pretreated for 1 hr followed by LPS stimulation and measured after 24 hrs by MTT assay; details: raw264.7, 24 h
[3] = test system: RAW264.7; assay: Antiinflammatory activity in mouse RAW264.7 cells assessed as reduction in LPS-induced NO production pretreated for 1 hr followed by LPS stimulation and measured after 24 hrs by Griess reagent based assay; format: functional, cell-based; procedure, shortened: as §1
[4] = test system: RAW264.7; assay: Antiinflammatory activity in mouse RAW264.7 cells assessed as reduction in LPS-induced IL-6 production pretreated for 1 hr followed by LPS stimulation and measured after 24 hrs by ELISA; format: functional, cell-based
Procedure, shortened: (§2)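 RAW264.7 seeded 6×10^4 cells/well, cultured 24 h; 1 h pretreatment at 10, 5, 2.5, 1.25 or 0.625 µM, then LPS 0.5 µg/mL for 24 h. IL-6 and TNF-α in conditioned medium quantified by ELISA.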

[5] = test system: RAW264.7; assay: Antiinflammatory activity in mouse RAW264.7 cells assessed as reduction in LPS-induced TNF alpha production pretreated for 1 hr followed by LPS stimulation and measured after 24 hrs by ELISA; format: functional, cell-based; procedure, shortened: as §2
[6] = test system: Mus musculus; assay: Antiinflammatory activity in C57/BL6 mouse ALI model assessed as reduction in LPS-induced pulmonary edema by measuring lung wet/dry weight ratio at 10 to 20 mg/kg, ip pretreated for 30 mins followed by LPS challenge and measured after 48 hrs; format: functional, organism-based
Procedure, shortened: (§3)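 Male C57BL/6 mice, 18~22 g, acclimatized one week; 40 randomly split into control, LPS, and two LPS groups pretreated i.p. (10 or 20 mg/kg) 30 min before LPS (methods: 20 mg/kg tail vein; legend: 5 mg/kg intratracheal). Saline i.p. to controls. Sacrificed 48 h after LPS; read-outs lung MPO, body weight, upper right lobe wet/dry ratio (dried at 60 °C until constant), H&E on paraformaldehyde-fixed paraffin sections.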

[7] = test system: RAW264.7; assay: Antiinflammatory activity in mouse RAW264.7 cells assessed as reduction in LPS-induced iNOS protein expression pretreated for 1 hr followed by LPS stimulation and measured after 24 hrs by Western blot analysis; format: functional, cell-based
Procedure, shortened: (§4)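 Western blot in RAW264.7: 1 h pretreatment at 0.5–2 µM, LPS 0.5 µg/mL for 24 h; lysis in RIPA with PMSF and phosphatase inhibitors on ice 30 min, 12% SDS-PAGE, PVDF, primary antibodies overnight at 4 °C, HRP secondary 1:5000 1 h at room temperature; iNOS and COX-2 against β-actin; three separate experiments.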

[8] = test system: RAW264.7; assay: Antiinflammatory activity in mouse RAW264.7 cells assessed as reduction in LPS-induced COX2 protein expression pretreated for 1 hr followed by LPS stimulation and measured after 24 hrs by Western blot analysis; format: functional, cell-based; procedure, shortened: as §4
[9] = test system: RAW264.7; assay: Antiinflammatory activity in mouse RAW264.7 cells assessed as reduction in LPS-induced TLR4 protein expression pretreated for 1 hr followed by LPS stimulation and measured after 30 mins by Western blot analysis; format: functional, cell-based
[10] = test system: RAW264.7; assay: Inhibition of LPS-induced JNK phosphorylation in mouse RAW264.7 cells pretreated for 1 hr followed by LPS stimulation by Western blot analysis; format: cell-based
Procedure, shortened: (§5)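 RAW264.7 seeded 3×10^5 cells/well, 24 h; pretreated 1 h at 0.5, 1 or 2 µM, then LPS 0.5 µg/mL for 30 min. RIPA lysates (PMSF, phosphatase inhibitors) on 12% SDS-PAGE, PVDF; primary antibodies overnight 4 °C, HRP secondary 1:5000. Probed phospho/total ERK, JNK, p38, p-IκB, IκB, p-p65, p65, β-actin; three independent experiments.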

[11] = test system: RAW264.7; assay: Effect on total ERK expression level in LPS-induced mouse RAW264.7 cells pretreated for 1 hr followed by LPS stimulation and measured after 30 mins by Western blot analysis; format: ADME, cell-based; details: raw264.7, 0.5 h; procedure, shortened: as §5
[12] = test system: RAW264.7; assay: Effect on total p38 expression level in LPS-induced mouse RAW264.7 cells pretreated for 1 hr followed by LPS stimulation and measured after 30 mins by Western blot analysis; format: ADME, cell-based; details: raw264.7, 0.5 h; procedure, shortened: as §5
[13] = test system: RAW264.7; assay: Effect on total JNK protein expression level in LPS-induced mouse RAW264.7 cells pretreated for 1 hr followed by LPS stimulation and measured after 30 mins by Western blot analysis; format: ADME, cell-based; details: raw264.7, 0.5 h; procedure, shortened: as §5
[14] = test system: RAW264.7; assay: Inhibition of LPS-stimulated NFkappaB activation in mouse RAW264.7 cells assessed as reduction in IkappaB phosphorylation at 0.5 to 2 uM pretreated for 1 hr followed by LPS stimulation and measured after 30 mins by Western blot analysis; format: cell-based; procedure, shortened: as §5
[15] = test system: RAW264.7; assay: Inhibition of LPS-stimulated NFkappaB activation in mouse RAW264.7 cells assessed as reduction in LPS-induced IkappaB degradation at 0.5 to 2 uM pretreated for 1 hr followed by LPS stimulation and measured after 30 mins by Western blot analysis; format: cell-based; procedure, shortened: as §5
[16] = test system: Mus musculus; assay: Antiinflammatory activity in C57/BL6 mouse ALI model assessed as reduction in LPS-induced MPO level in lungs tissue at 10 to 20 mg/kg, ip pretreated for 30 mins followed by LPS challenge and measured after 48 hrs; format: functional, organism-based; procedure, shortened: as §3
[17] = test system: Mus musculus; assay: Effect on LPS-induced body weight loss in C57/BL6 mouse at 10 to 20 mg/kg, ip pretreated for 30 mins followed by LPS challenge; format: functional, organism-based; procedure, shortened: as §3
[18] = test system: Mus musculus; assay: Protection against LPS-induced acute lung injury in C57/BL6 mouse assessed as survival rate at 10 to 20 mg/kg, ip pretreated for 30 mins followed by LPS challenge and measured at 24 hrs (reference value: 60%); format: functional
[19] = test system: Mus musculus; assay: Protection against LPS-induced acute lung injury in C57/BL6 mouse assessed as survival rate at 20 mg/kg, ip pretreated for 30 mins followed by LPS challenge and measured after 48 hrs (reference value: 10%); format: functional
[20] = test system: Mus musculus; assay: Antiinflammatory activity in C57/BL6 mouse ALI model assessed as reduction in LPS-induced pro-inflammatory alterations at 10 to 20 mg/kg, ip pretreated for 30 mins followed by LPS challenge and measured after 48 hrs by H and E staining based histopathological analysis; format: functional, organism-based; procedure, shortened: as §3
[21] = test system: Mus musculus; assay: Antiinflammatory activity in C57/BL6 mouse ALI model assessed as reduction in LPS-induced alveolar hemorrhage at 10 to 20 mg/kg, ip pretreated for 30 mins followed by LPS challenge and measured after 48 hrs by H and E staining based histopathological analysis; format: functional, organism-based; procedure, shortened: as §3
[22] = test system: Mus musculus; assay: Antiinflammatory activity in C57/BL6 mouse ALI model assessed as reduction in LPS-induced lung edema at 10 to 20 mg/kg, ip pretreated for 30 mins followed by LPS challenge and measured after 48 hrs by H and E staining based histopathological analysis; format: functional, organism-based; procedure, shortened: as §3
[23] = test system: Mus musculus; assay: Antiinflammatory activity in C57/BL6 mouse ALI model assessed as reduction in LPS-induced inflammatory cell infiltration at 10 to 20 mg/kg, ip pretreated for 30 mins followed by LPS challenge and measured after 48 hrs by H and E staining based histopathological analysis; format: functional, organism-based; procedure, shortened: as §3
[24] = test system: Mus musculus; assay: Antiinflammatory activity in C57/BL6 mouse ALI model assessed as reduction in LPS-induced destruction of alveolar structure at 10 to 20 mg/kg, ip pretreated for 30 mins followed by LPS challenge and measured after 48 hrs by H and E staining based histopathological analysis; format: functional, organism-based; procedure, shortened: as §3
[25] = Toxicity in C57/BL6 mouse ALI model assessed as induction of destruction of alveolar structure at 20 mg/kg, ip measured after 48 hrs by H and E staining based histopathological analysis; format: organism-based; details: in vivo
Procedure, shortened: (§6)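 Mice given 20 mg/kg i.p. without LPS, compared with controls; lung sections stained with hematoxylin and eosin for edema, hemorrhage, inflammatory cell infiltration and alveolar structure.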

[26] = Toxicity in C57/BL6 mouse ALI model assessed as induction of inflammatory cell infiltration at 20 mg/kg, ip measured after 48 hrs by H and E staining based histopathological analysis; format: organism-based; details: in vivo; procedure, shortened: as §6
[27] = Toxicity in C57/BL6 mouse ALI model assessed as mortality at 20 mg/kg, ip; format: organism-based; details: in vivo
Procedure, shortened: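 Mice were given the compound at 20 mg/kg ip as solutions, with no LPS challenge. They were observed against an untreated control group, and lung sections were then stained with H&E to look for inflammation, hemorrhage, edema and alveolar damage.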

[28] = Toxicity in C57/BL6 mouse ALI model assessed as induction of pro-inflammatory alterations at 20 mg/kg, ip measured after 48 hrs by H and E staining based histopathological analysis; format: organism-based; details: in vivo; procedure, shortened: as §6
[29] = Toxicity in C57/BL6 mouse ALI model assessed as induction of alveolar hemorrhage at 20 mg/kg, ip measured after 48 hrs by H and E staining based histopathological analysis; format: organism-based; details: in vivo; procedure, shortened: as §6
[30] = Toxicity in C57/BL6 mouse ALI model assessed as induction of lung edema at 20 mg/kg, ip measured after 48 hrs by H and E staining based histopathological analysis; format: organism-based; details: in vivo; procedure, shortened: as §6
[31] = test system: RAW264.7; assay: Inhibition of LPS-stimulated NFkappaB activation in mouse RAW264.7 cells assessed as reduction in p65 phosphorylation at 0.5 to 2 uM pretreated for 1 hr followed by LPS stimulation and measured after 30 mins by Western blot analysis; format: cell-based; procedure, shortened: as §5

SMILES: COc1ccc(/C=C/c2cc(OC)cc(OC)c2-c2oc3ccc(Br)cc3c(=O)c2O)cc1
inhibition [1]: Active

SMILES: COc1ccc(/C=C/c2cc(OC)cc(OC)c2-c2oc3cc(C)ccc3c(=O)c2O)cc1
Activity [2]: Non-Toxic

IC50 [3]: 4830 nM
IC50 [4]: 5060 nM
IC50 [5]: 7.34 µM
SMILES: COc1ccc(/C=C/c2cc(OC)cc(OC)c2-c2oc3ccc(Cl)cc3c(=O)c2O)cc1
inhibition [1]: Active
Activity [3]: Dose-dependent effect
Activity [4]: Dose-dependent effect
Activity [5]: Dose-dependent effect

SMILES: CCOc1ccc(/C=C/c2cc(OC)cc(OC)c2-c2oc3ccccc3c(=O)c2O)cc1
inhibition [1]: Active

SMILES: Oc1ccc(/C=C/c2cc(O)cc(O)c2)cc1
inhibition [1]: Active

SMILES: CCOc1ccc(/C=C/c2cc(OC)cc(OC)c2-c2oc3ccc(OC)cc3c(=O)c2O)cc1
Activity [2]: Non-Toxic

SMILES: COc1cc(/C=C/c2ccc(OCc3ccccc3)cc2)c(-c2cc(=O)c3cc(Br)ccc3o2)c(OC)c1
Activity [2]: Non-Toxic

SMILES: COc1ccc(/C=C/c2cc(OC)cc(OC)c2-c2oc3ccc(F)cc3c(=O)c2O)cc1
Activity [6]: Active
inhibition [1]: Active
Activity [3]: Dose-dependent effect
IC50 [3]: 1350 nM
Activity [4]: Dose-dependent effect
IC50 [4]: 1120 nM
Activity [5]: Dose-dependent effect
IC50 [5]: 1.92 µM
Activity [7]: Dose-dependent effect
Activity [8]: Dose-dependent effect
Activity [9]: Dose-dependent effect
inhibition [10]: inactive
Activity [11]: Non-Toxic
Activity [12]: Non-Toxic
Activity [13]: Non-Toxic
inhibition [14]: Active
inhibition [15]: Active
Activity [16]: Active
Activity [17]: inactive
Activity [18]: 90%
Activity [19]: 50%
Activity [20]: Active
Activity [21]: Active
Activity [22]: Active
Activity [23]: Active
Activity [24]: Active
Activity [25]: Non-Toxic
Activity [26]: Non-Toxic
Activity [27]: Non-Toxic
Activity [28]: Non-Toxic
Activity [29]: Non-Toxic
Activity [30]: Non-Toxic
inhibition [31]: Active

SMILES: COc1ccc(/C=C/c2cc(OC)cc(OC)c2-c2cc(=O)c3cc(F)ccc3o2)cc1
inhibition [1]: Active

SMILES: COc1ccc(/C=C/c2cc(OC)cc(OC)c2-c2cc(=O)c3cc(OC)ccc3o2)cc1
inhibition [1]: Active

IC50 [3]: 1780 nM
IC50 [4]: 2370 nM
IC50 [5]: 5 µM
SMILES: COc1ccc(/C=C/c2cc(OC)cc(OC)c2-c2oc3ccc(OC)cc3c(=O)c2O)cc1
inhibition [1]: Active
Activity [3]: Dose-dependent effect
Activity [4]: Dose-dependent effect
Activity [5]: Dose-dependent effect

SMILES: COc1ccc(/C=C/c2cc(OC)cc(OC)c2-c2cc(=O)c3cc(OC)c(OC)cc3o2)cc1
Activity [2]: Non-Toxic

SMILES: COc1cc(/C=C/c2ccc(OCc3ccccc3)cc2)c(-c2cc(=O)c3cc(OC)ccc3o2)c(OC)c1
Activity [2]: Non-Toxic

SMILES: Cc1ccc(-c2cc(C(F)(F)F)nn2-c2ccc(S(N)(=O)=O)cc2)cc1
inhibition [1]: Active

SMILES: CCOc1ccc(/C=C/c2cc(OC)cc(OC)c2-c2cc(=O)c3cc(OC)ccc3o2)cc1
Activity [2]: Non-Toxic
